We go through four molecules from publication PMC6068850 (World Journal of Hepatology, 2018).

Values after ≈ are worked out from the molar mass of the structure shown.

The nature of series [1]: In vitro release kinetics in rat intestinal homogenates. In kind it is in vitro ADME. Conditions: for % Prodrug hydrolysed / K ± SD (hydrolysis rate constant): rat intestinal homogenates; for % Prodrug hydrolysed: over 6 h; for K ± SD (hydrolysis rate constant): first-order kinetics, average of three readings; for half-life: rat, intestinal homogenates. An outline of the steps: (§1)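 Incubations in rat stomach homogenate ran up to 3 h; those in intestinal homogenate ran up to 6 h. Intact prodrug and released INH were quantified simultaneously by validated reverse-phase C18 HPLC using prodrug-specific mobile phases at 1 mL/min with UV detection. Percent hydrolysed and INH released came from calibration curves. Rate constants, half-lives and kinetic order were calculated; samples were run in triplicate.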

The next series concerns Wistar rats. Briefly: Evaluation of hepatoprotective potential. In kind it is in vivo. As to conditions: male Wistar rats, 21 d oral. The method in brief:
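Male Wistar rats (180-200 g), acclimatized 1 wk, randomized into 8 groups of 6. Oral suspensions in 1% sodium CMC for 21 d: INH 150 mg/kg/day, prodrugs and physical mixtures equimolar to INH, saline control. On day 22, rats were fasted overnight, bled retrobulbarly and sacrificed. Endpoints: serum ALT/AST, TG, cholesterol; liver SOD, GSHPx, MDA; blinded H&E histology.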

The next series is described as follows: Aqueous solubility. In kind it is physicochemical. Conditions: aqueous (water).
For a further series, the system named is rat liver. The series is described as follows: Histopathological analysis of rat liver. In kind it is in vivo, Wistar rats. Conditions: H&E-stained liver sections, 21 d oral. An outline of the steps: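 Male Wistar rats (180-200 g), acclimatized 1 wk at 24 ± 1 °C, 45%-55% humidity, 12:12 h light/dark; 8 groups of 6. Oral dosing for 21 d as a suspension in 1% sodium CMC, with doses equimolar to the parent drug. On day 22, rats were fasted overnight, bled and sacrificed. Liver was washed in ice-cold saline, fixed in 10% formalin, sectioned, H&E-stained and photographed under light microscopy.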

The nature of series [2]: In vitro release in rat stomach homogenates. Conditions: till 3 h. In kind it is in vitro ADME. The method in brief: as §1
In a further series the test system is malondialdehyde (MDA). The series is described as follows: Assay of lipid peroxidation products in liver. Conditions: 21 d oral, treated groups vs INH-treated group. Format: in vivo, Wistar rats. The method in brief:
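Hepatic lipid peroxidation was measured as thiobarbituric-acid-reactive MDA (Ohkawa method). 1,1,3,3-tetraethoxypropane was the standard, and results were expressed as micromoles per gram of tissue. Livers came from male Wistar rats (6/group) given oral suspensions in 1% sodium CMC for 21 d, INH 150 mg/kg/day, test compounds equimolar. Mean ± SEM; one-way ANOVA/Dunnett versus the INH group.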

The nature of series [3]: In vitro stability in phosphate buffer. Format: physicochemical. As to conditions: 0.05 mol/L phosphate buffer, 37 °C, till 6 h, HPLC. An outline of the steps:
(§2)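 5 mL aliquots were replaced with fresh buffer at 0, 15, 30, 45, 60 min, then every 30 min to 3 h (HCl) or 6 h (phosphate). Analysed by reverse-phase C18 HPLC against 10-100 μg/mL calibration curves; triplicate.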

The test system of series [4] is glutathione peroxidase (GSHPx). Briefly: Liver glutathione peroxidase, hepatoprotective study. In kind it is in vivo, Wistar rats. As to conditions: 21 d oral; for Level of GSHPx re-established: dose equimolar to INH 150 mg/kg/day.
Series [5] relates to superoxide dismutase (SOD). The series is described as follows: Liver superoxide dismutase activity, hepatoprotective study. Format: in vivo, Wistar rats. As to conditions: 21 d oral; for Level of SOD re-established: dose equimolar to INH 150 mg/kg/day.
A short description of series [6]: In vitro stability in HCl buffer. In kind it is physicochemical. Conditions: 0.05 mol/L HCl, 37 °C, till 3 h, HPLC. The method in brief: as §2
In series [7] the test system is aspartate aminotransferase (AST). Briefly: Estimation of serum aspartate aminotransferase. Format: in vivo, Wistar rats. Conditions: 21 d oral, mean ± SEM. An outline of the steps: (§3)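 Serum aminotransferases were measured colorimetrically with commercial kits (Reitman–Frankel method). Male Wistar rats (6/group) were dosed orally for 21 d in 1% sodium CMC, INH 150 mg/kg/day, test compounds equimolar. Blood was drawn retrobulbarly after an overnight fast on day 22. Mean ± SEM; one-way ANOVA with Dunnett's test versus the INH group.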

Series [8] has as its system alanine aminotransferase (ALT). Briefly: Estimation of serum alanine aminotransferase. Format: in vivo, Wistar rats. Conditions: 21 d oral, mean ± SEM. An outline of the steps: as §3
A short description of series [9]: In vivo release studies after oral administration of NI. Also on record: species or system Wistar rats. An outline of the steps: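 Male Wistar rats were fasted 24 h and housed individually in metabolic cages. They received an oral suspension of test compound in 1.0 mL saline, 309 mg/kg (equimolar to INH). EDTA blood was collected at 0 min, every 15 min for 1 h, every 2 h to 10 h, and at 24 h. Samples were spun 5000 rpm at 0-5 °C, methanol-precipitated and analysed by HPLC. Urine and faeces were pooled over 24 h.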

`CC(S)C(=O)NCC(=O)NNC(=O)c1ccncc1` (stereo not shown) [MGI, 2-Mercapto-N-{2-oxo-2-[N’-(pyridine-4-carbonyl)-hydrazino]-ethyl}-propionamide]: in series [1], the “% Prodrug hydrolysed” value is recorded as 70.11%, the “K ± SD (hydrolysis rate constant)” value stood at 0.0033 min⁻¹ and the half-life is 3.62 h. Moreover, in the series with Wistar rats, the “Hepatoprotective potential assessment (overall)” value is given as “moderate effects”. For the same molecule, the solubility in “Aqueous solubility” worked out at 94 mg/mL (≈ 333 mM). For the same molecule, the Liver histopathology findings result in the series on rat liver was “minimal inflammation, with minimal portal triaditis and mild dilation of blood sinusoids”. Besides, the “Release of INH in stomach homogenates” value in series [2] is given as “Negligible”. In the series with malondialdehyde (MDA), the “Effect on MDA level (in words)” value was “better compared to that achieved with MI”. The “Stability in phosphate buffer, pH 7.4” value in series [3] is on record as “Stable”. Also, in [4], the “Level of GSHPx re-established” value was 91.83%. Also, the “Level of SOD re-established” value in series [5] is reported as 71.98%. Also, in series [6], the “Stability in HCl buffer, pH 1.2” value is “Stable”.
Take `CSCCC(N)C(=O)NNC(=O)c1ccncc1` (stereo not shown) [MI, Isonicotinic acid N’-(2-amino-4-methylsulfanyl-butyryl)-hydrazide]: in series [1], the “% Prodrug hydrolysed” value is 86.55%, the “K ± SD (hydrolysis rate constant)” value turned out to be 0.0051 min⁻¹ and the half-life was found to be 3.02 h. Also, the “Hepatoprotective potential assessment (overall)” value in the series on Wistar rats was “moderate effects”. In the series “Aqueous solubility”, this molecule displayed a solubility of 114 mg/mL (≈ 425 mM). Moreover, the Liver histopathology findings result in the series with rat liver was “minimal inflammation, with minimal portal triaditis and mild dilation of blood sinusoids”. Further, the “Release of INH in stomach homogenates” value in series [2] is “Negligible”. The “Stability in phosphate buffer, pH 7.4” value in [3] is “Stable”. Moreover, in series [4], the “Level of GSHPx re-established” value is 93.87%. Also, the “Level of SOD re-established” value in series [5] amounted to 88.69%. Besides, the “Stability in HCl buffer, pH 1.2” value in series [6] was “Stable”.
With `NNC(=O)c1ccncc1` [INH, isoniazid, reference compound], in the series “Aqueous solubility”, the solubility was 135 mg/mL (≈ 984 mM). In addition, in the series on rat liver, the Liver histopathology findings entry is “all these pathological changes were noticed”. Further, in the series with malondialdehyde (MDA), the “Effect on MDA level (in words)” value was “significantly higher”. In series [4], the “Effect on level of GSHPx (in words)” value is “significantly lower”. Further, in series [7], the AST level is 148 ± 7.60 U/L. Also, the “Effect on level of SOD (in words)” value in [5] is recorded as “significantly lower”. For the same molecule, in [8], the ALT level was 144 ± 7.70 U/L.
As for `CC(=O)NC(CS)C(=O)NNC(=O)c1ccncc1` (stereo not shown) [NI, N-{1-mercaptomethyl-2-oxo-2-[N’-(pyridine-4-carbonyl)-hydrazino]-ethyl}-acetamide], in series [1], the “% Prodrug hydrolysed” value turned out to be 94.93%, the “K ± SD (hydrolysis rate constant)” value was found to be 0.0034 min⁻¹ and the half-life was 3.89 h. In the series on Wistar rats, the “Hepatoprotective potential assessment (overall)” value is on record as “noteworthy effects”. Also, the solubility in “Aqueous solubility” was determined as 104 mg/mL (≈ 368 mM). In series [9] (24 h pooled samples), the “INH in urine and faeces samples” value is reported as “without any presence”; the “Intact NI in urine and faeces samples” value is on record as “not observed”. Further, in series [9] (Wistar rats, blood), the “Time at which intact NI completely disappeared from blood” value fell in the range of 7.5 to 9 h, the “Time from which concentration of intact NI in blood started declining” value was 5.5 to 6.5 h and the “Time of appearance of intact NI in blood” value was 2 to 2.5 h. In addition, the Liver histopathology findings entry in the series on rat liver is listed as “reversal of such pathology, with no evidence of necrosis, inflammation or fibrosis”. Besides, the “Release of INH in stomach homogenates” value in series [2] is “Negligible”. For the same molecule, the “Effect on MDA level (in words)” value in the series with malondialdehyde (MDA) is “better compared to that achieved with MI”. For the same molecule, the “Stability in phosphate buffer, pH 7.4” value in series [3] is reported as “Stable”. Besides, the “Level of GSHPx re-established” value in series [4] is recorded as 100%. The AST level in [7] was 46 ± 7.30 U/L. The “Level of SOD re-established” value in [5] was 93.39%. In addition, the “Stability in HCl buffer, pH 1.2” value in series [6] is “Stable”. Further, the ALT level in series [8] is listed as 48 ± 4.50 U/L.
